Among the data in ChEMBL document CHEMBL4425120, “N1-Azinylsulfonyl-1H-indoles: 5-HT6 Receptor Antagonists with Procognitive and Antidepressant-Like Properties” (ACS Med Chem Lett, 2016) are inhibition, IC50 and Activity values, retold here.

Calls of active or inactive are those of the source. The calls are words filed in the database; no cut-off is given here. Where only a bound is given, the exact number is not on record here.

Data set [1] deals with 5-hydroxytryptamine receptor 2C (Homo sapiens) (UniProt P28335). Description: Displacement of [3H]mesulergine from human recombinant 5-HT2C receptor expressed in HEK293 cells after 120 mins by scintillation counting. Format: cell-based. On the technique in general: Loss of bound radioactivity is the signal in a displacement assay; it reports binding, not function.
In another data set the target is Cytochrome P450 2D6 (Homo sapiens, UniProt P10635). Kind of data set: Inhibition of human CYP2D6 expressed in supersomes assessed as bufuralol 1'-hydroxylation after 15 mins by HPLC analysis. Format: ADME.
Data set [2] can be described thus: Toxicity in Sprague-Dawley rat assessed as effect on locomotory activity at 0.1 to 1 mg/kg, ip measured for 5 mins by open field test. The settings on record: in vivo. The class given is organism-based.
Data set [3] concerns Rattus norvegicus. Kind of data set: Antidepressant activity in Sprague-Dawley rat assessed as reduction in immobility time at 0.3 mg/kg, ip adminstered 60 mins prior to testing measured for 5 mins by forced swimming test. Format: functional, organism-based. The gist of the method:
(§1)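 Modified forced swim test in rats with i.p. dosing. Immobility time and climbing time were scored. Data are mean ± SEM, n = 7–8 animals per group, compared against the vehicle-treated group.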

The test system of data set [4] is Rattus norvegicus. Kind of data set: Antidepressant activity in Sprague-Dawley rat assessed as increase in climbing time at 0.3 mg/kg, ip adminstered 60 mins prior to testing measured for 5 mins by forced swimming test. The class given is functional, organism-based. The gist of the method: as §1
For data set [5], the system named is Rattus norvegicus. Kind of data set: Antianxietic activity in Wistar rat assessed as increase in number of shocks accepted at 0.1 to 1 mg/kg, ip measured for 5 mins by Vogel conflict drinking test. The class given is functional, organism-based.
In data set [6] the test system is Rattus norvegicus. Description: Antianxietic activity in Wistar rat assessed as increase in number of licks accepted at 0.1 to 1 mg/kg, ip measured for 5 mins by Vogel conflict drinking test. The class given is functional, organism-based.
Another data set has as its target D(3) dopamine receptor (Homo sapiens, UniProt P35462). Description: Antagonist activity at human recombinant dopamine D3 receptor expressed in CHO cells assessed as inhibition of dopamine-induced cAMP accumulation after 30 mins by HTRF assay. Format: functional, cell-based. Background: Changes in cAMP serve as a functional read-out for many G protein-coupled receptors.

The next data set addresses Cytochrome P450 3A4 (Homo sapiens, UniProt P08684). Kind of data set: Inhibition of human CYP3A4 expressed in supersomes assessed as testosterone 6beta-hydroxylation after 15 mins by HPLC analysis. Format: ADME.
For the next data set, the target named is Cytochrome P450 1A2 (Homo sapiens, UniProt P05177). Kind of data set: Inhibition of human CYP1A2 expressed in supersomes assessed as caffeine 3-N-demethylation after 15 mins by HPLC analysis. Format: ADME.
Data set [7] deals with 5-hydroxytryptamine receptor 2B (Homo sapiens) (UniProt P41595). Description: Agonist activity at human recombinant 5-HT2B receptor expressed in HEK-293 cells assessed as IP1 accumulation at 1 uM after 30 mins by HTRF assay. The class given is functional, cell-based. In general terms: Time-resolved FRET reads energy transfer from a long-lived donor to a nearby acceptor.
Data set [8] concerns Rattus norvegicus. Kind of data set: Antianxietic activity in Wistar rat assessed as increase in number of shocks accepted at 0.3 to 3 mg/kg, ip measured for 5 mins by Vogel conflict drinking test. The class given is functional, organism-based.
For data set [9], the system named is Rattus norvegicus. Kind of data set: Antidepressant activity in Sprague-Dawley rat assessed as reduction in immobility time at 0.1 mg/kg, ip adminstered 60 mins prior to testing measured for 5 mins by forced swimming test. Format: functional, organism-based. The gist of the method: as §1
Data set [10] concerns Rattus norvegicus. Kind of data set: Antidepressant activity in Sprague-Dawley rat assessed as increase in climbing time at 0.1 mg/kg, ip adminstered 60 mins prior to testing measured for 5 mins by forced swimming test. The class given is functional, organism-based. The gist of the method:
as §1

Data set [11] concerns the target Muscarinic acetylcholine receptor M5 (Homo sapiens) (UniProt P08912). Kind of data set: Displacement of [3H]4-DAMP from human recombinant muscarinic M5 receptor expressed in CHO cells after 60 mins by scintillation counting. Format: cell-based.
The subject of data set [12] is Rattus norvegicus. Kind of data set: Antianxietic activity in Wistar rat assessed as increase in number of licks accepted at 0.3 to 3 mg/kg, ip measured for 5 mins by Vogel conflict drinking test. Format: functional, organism-based.

5-hydroxytryptamine receptor 2C (Homo sapiens), sequence (P28335 whole entry): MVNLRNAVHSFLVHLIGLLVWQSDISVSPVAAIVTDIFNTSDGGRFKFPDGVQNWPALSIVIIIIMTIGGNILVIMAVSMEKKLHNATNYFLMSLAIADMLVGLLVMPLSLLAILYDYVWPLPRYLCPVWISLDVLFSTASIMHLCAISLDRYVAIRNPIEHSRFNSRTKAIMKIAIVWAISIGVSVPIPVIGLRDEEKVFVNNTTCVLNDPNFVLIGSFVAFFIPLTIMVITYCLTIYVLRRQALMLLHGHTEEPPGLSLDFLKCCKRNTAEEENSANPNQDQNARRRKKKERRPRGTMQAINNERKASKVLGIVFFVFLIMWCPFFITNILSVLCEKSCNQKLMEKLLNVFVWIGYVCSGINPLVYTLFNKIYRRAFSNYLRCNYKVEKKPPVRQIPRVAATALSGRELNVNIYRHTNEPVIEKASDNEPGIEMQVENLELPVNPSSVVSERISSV
D(3) dopamine receptor, sequence (P35462 whole entry): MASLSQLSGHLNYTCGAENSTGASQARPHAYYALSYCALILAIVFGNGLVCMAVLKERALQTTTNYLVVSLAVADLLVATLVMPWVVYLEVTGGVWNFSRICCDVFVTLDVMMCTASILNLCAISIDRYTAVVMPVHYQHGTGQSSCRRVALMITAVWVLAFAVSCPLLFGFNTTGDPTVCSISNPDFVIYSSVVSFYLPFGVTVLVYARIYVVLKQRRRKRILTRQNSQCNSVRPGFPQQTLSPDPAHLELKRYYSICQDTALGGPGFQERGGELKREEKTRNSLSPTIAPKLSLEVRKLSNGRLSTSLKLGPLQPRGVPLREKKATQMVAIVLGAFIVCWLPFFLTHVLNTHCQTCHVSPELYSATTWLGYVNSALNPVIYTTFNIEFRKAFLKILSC
Cytochrome P450 2D6, sequence (P10635 whole entry): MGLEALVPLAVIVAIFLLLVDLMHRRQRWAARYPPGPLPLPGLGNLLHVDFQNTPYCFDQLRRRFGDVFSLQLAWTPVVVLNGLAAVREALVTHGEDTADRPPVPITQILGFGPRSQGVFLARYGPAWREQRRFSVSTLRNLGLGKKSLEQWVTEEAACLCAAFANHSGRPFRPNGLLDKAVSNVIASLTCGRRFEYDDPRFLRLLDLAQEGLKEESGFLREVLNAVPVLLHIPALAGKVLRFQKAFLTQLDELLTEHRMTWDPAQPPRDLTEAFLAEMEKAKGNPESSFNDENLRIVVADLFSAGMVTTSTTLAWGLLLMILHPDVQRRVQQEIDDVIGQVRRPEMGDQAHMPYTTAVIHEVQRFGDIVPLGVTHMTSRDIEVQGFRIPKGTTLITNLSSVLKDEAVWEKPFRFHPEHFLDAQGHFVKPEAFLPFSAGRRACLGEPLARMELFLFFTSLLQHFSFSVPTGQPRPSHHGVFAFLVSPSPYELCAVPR
Cytochrome P450 1A2, sequence (P05177 whole entry): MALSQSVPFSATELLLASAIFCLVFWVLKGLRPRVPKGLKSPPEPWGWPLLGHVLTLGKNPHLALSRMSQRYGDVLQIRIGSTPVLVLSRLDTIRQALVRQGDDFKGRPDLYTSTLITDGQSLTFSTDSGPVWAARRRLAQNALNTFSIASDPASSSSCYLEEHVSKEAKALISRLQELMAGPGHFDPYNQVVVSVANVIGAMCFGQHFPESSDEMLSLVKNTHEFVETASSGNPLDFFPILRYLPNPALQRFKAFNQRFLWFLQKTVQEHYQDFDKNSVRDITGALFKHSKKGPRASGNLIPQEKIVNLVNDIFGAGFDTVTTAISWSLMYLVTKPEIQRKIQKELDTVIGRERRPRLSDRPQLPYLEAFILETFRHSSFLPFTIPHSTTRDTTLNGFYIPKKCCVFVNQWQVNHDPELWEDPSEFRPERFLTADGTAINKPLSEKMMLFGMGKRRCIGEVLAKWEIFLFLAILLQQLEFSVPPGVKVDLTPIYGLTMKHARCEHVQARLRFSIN
Cytochrome P450 3A4, sequence (P08684 whole entry): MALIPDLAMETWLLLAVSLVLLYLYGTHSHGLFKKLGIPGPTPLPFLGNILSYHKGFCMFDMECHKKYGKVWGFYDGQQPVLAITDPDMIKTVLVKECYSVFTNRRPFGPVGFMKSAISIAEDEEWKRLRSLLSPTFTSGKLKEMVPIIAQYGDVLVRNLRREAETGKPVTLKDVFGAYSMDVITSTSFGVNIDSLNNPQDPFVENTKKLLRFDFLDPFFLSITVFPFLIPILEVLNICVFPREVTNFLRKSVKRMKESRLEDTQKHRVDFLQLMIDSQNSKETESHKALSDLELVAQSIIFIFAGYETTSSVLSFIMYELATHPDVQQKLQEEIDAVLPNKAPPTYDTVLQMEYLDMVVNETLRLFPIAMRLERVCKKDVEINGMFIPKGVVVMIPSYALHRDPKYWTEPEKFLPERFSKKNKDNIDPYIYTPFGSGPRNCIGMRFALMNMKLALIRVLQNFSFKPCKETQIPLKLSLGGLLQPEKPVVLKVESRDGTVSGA
5-hydroxytryptamine receptor 2B (Homo sapiens), sequence (P41595 whole entry): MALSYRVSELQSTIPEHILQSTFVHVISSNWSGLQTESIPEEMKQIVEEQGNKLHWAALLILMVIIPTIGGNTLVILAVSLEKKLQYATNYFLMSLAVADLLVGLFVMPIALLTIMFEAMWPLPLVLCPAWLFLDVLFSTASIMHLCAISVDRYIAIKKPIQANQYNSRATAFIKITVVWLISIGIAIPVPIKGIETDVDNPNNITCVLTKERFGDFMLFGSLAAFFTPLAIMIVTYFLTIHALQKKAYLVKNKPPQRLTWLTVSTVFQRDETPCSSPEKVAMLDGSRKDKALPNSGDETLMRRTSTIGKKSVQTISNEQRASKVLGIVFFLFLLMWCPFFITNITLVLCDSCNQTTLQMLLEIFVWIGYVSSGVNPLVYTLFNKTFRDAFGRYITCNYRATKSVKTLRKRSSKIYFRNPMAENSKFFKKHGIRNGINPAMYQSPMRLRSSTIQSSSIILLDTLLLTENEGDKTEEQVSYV
Muscarinic acetylcholine receptor M5 (Homo sapiens), sequence (P08912 whole entry): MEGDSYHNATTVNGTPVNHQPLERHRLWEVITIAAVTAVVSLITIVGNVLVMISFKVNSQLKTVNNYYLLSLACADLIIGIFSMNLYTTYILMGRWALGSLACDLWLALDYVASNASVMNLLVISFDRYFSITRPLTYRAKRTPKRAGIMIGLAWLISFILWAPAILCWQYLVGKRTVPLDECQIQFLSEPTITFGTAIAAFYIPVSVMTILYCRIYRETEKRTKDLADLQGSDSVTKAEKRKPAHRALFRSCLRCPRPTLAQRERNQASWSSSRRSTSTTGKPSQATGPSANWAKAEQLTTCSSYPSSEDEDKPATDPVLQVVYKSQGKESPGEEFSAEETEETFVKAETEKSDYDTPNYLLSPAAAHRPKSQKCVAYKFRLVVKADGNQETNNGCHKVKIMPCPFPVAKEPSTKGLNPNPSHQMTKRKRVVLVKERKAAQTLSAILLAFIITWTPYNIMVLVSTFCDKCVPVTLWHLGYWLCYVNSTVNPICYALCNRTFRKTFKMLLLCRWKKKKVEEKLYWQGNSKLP

Consider `COc1ccc2c(c1)c(C1=CCNCC1)cn2S(=O)(=O)c1ccc2cccnc2c1`, for which the inhibition in data set [1] came out at 18%. The IC50 at Cytochrome P450 2D6 is above 100 µM; on Cytochrome P450 3A4, 20 µM; at Cytochrome P450 1A2, 100 µM. Moreover, the values for the Activity result in data set [2] and in data set [7] were “Non-Toxic” and below 13%, respectively. Also, the result with Rattus norvegicus [3] and in the data set with Rattus norvegicus [4] was Active. Moreover, the outcome in the data set with Rattus norvegicus [5] and with Rattus norvegicus [6] was inactive. The inhibition entry at D(3) dopamine receptor is “inactive”.

As to `COc1ccc2c(c1)c(C1=CCNCC1)cn2S(=O)(=O)c1cncc2ccccc12`, the inhibition in data set [1] was 15%; in [11], 3%. Besides, the result with Rattus norvegicus [8] and in the data set on Rattus norvegicus [12] was inactive. Besides, the result with Rattus norvegicus [9], in the data set with Rattus norvegicus [3], in the data set with Rattus norvegicus [10] and in the data set with Rattus norvegicus [4] was Active. Also, the results for the IC50 at Cytochrome P450 2D6, at Cytochrome P450 3A4 and at Cytochrome P450 1A2 were above 100 µM, 26 µM and 100 µM, respectively. In addition, the Activity entry was “Non-Toxic” in data set [2] and below 13% in data set [7]. Besides, on D(3) dopamine receptor, the inhibition result was “inactive”.

The term inhibition denotes the relative decrease from the control value, in per cent. Broadly, the IC50 is the concentration that gives 50% inhibition.
